Molecules are shown by their SMILES. Screen size: about 2,500 compounds; about 460 (18%) were called active. Not all results are given here. Unmarked numbers belong to inactive results.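 Rule for the calls: active = mean activation above a cutoff of low control average plus 3 SD from the earlier screen (cut at about 12% in these data); inactive = the rest.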

The nature of this experiment: IANBD-channel fluorescence artefacts in buffer – biochemical, artefact control for cardiac RTF calcium sensitizer project, confirmation (AID 504382). To be noted: IANBD fluorescence interference counterscreen, EC20 Ca2+, at 7.2 µM, hits give high values, scaled: EC20 calcium 0, EC100 calcium 100. The method, boiled down: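 Doses – one dose of 7.2 µM, 0.7% DMSO · Buffer or medium – MOPS/KCl/MgCl2/EGTA/NTA/DTT buffer, pH 7.2 · Probe or stimulus – Ca2+ fixed at EC20, 0.472 mM · Measured by – fluorescence intensity, excitation 480 nm, emission 540 nm · Read-out – fluorescence interference versus control range · Timing – 15 min compound exposure at 25 °C · Replication – triplicate wells per compound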
In general terms: The purpose of a counterscreen is to sort out artefacts and off-target activity.
For the compound `O=c1oc2ccccc2cc1-c1nc(-c2cccs2)cs1`, the fluorescence artifact activation is -0.04%.

`COc1ccc(-n2c(O)c(/C=N/NS(=O)(=O)c3cccc([N+](=O)[O-])c3)c3ccccc3c2=O)cc1OC`: the fluorescence artifact activation is 0.15%. Consider `CCC(CO)[n+]1c(C)cc(/C=C2\Sc3ccccc3N2Cc2ccccc2)cc1C` (stereo not given), for which the fluorescence artifact activation is 0.01%.

Turning to `COC(=O)C1CCN(C(=O)CN2C(=O)c3ccccc3S2(=O)=O)CC1`, the fluorescence artifact activation is 818% (active). For the compound `CCOC(=O)c1c(C)[nH]c(C2=NNC(=NC(C)COC)SC2)c1C` (stereo not given), the fluorescence artifact activation is 22% (active). Then `CCN(CC)C1=CC2=CC(=C(C#N)C#N)CCC2CC1` (stereo not given), with 0.13%; and `CCCN1CC=C2C(C#N)=C(N)C(C#N)(C#N)C(c3cccc(OC)c3OC)C2C1` (stereo not given), with 0.1%; and `COC(=O)c1cc(N2CCN(C)CC2)nc2ccccc12`, with 0.05%. Consider `COc1ccc(C(=O)Cn2cnc3ccccc3c2=O)cc1OC`, for which the fluorescence artifact activation was 0.22%. Turning to `Fc1ccc(-c2[nH]ncc2CN(CC2CCC2)CC2CCCO2)c(F)c1` (stereo not given), the fluorescence artifact activation was 8.43%. The figure for `CCC(C)n1ncn(-c2ccc(N3CCN(c4ccc(OCC5COC(Cn6cncn6)(c6ccc(Cl)cc6Cl)O5)cc4)CC3)cc2)c1=O` (stereo not given) is 121% (active); for `Cc1ccc(C2C(C#N)=C(N)SC(N)=C2C#N)cc1` it is 0.33%. The figure for `CCN(CC)c1ccc2cc(-c3nc4ccccc4n3C)c(=O)oc2c1` is 0.12%; for `CC(Oc1ccc(F)cc1)C(=O)Nc1sc2c(c1C(=O)NCc1cccnc1)CCCC2` (stereo not given) it is 9.94%; for `CC(/C=C/c1ccc(N(C)C)cc1)=N/N=C1/NC(=O)CC(C(=O)Nc2ccc(Cl)cc2)S1` (stereo not given) it is 0.15%.

With `O=C(COc1ccc(Cl)cc1[N+](=O)[O-])N1CCCCCC1`, the fluorescence artifact activation was 0.34%. Turning to `Cc1ccc([N+](=O)[O-])c(OCCCN2C(=O)NC(C)(C)C2=O)c1`, the fluorescence artifact activation was 0.02%. Then `Oc1[nH]c2ccccc2c1N=Nc1ccccc1`, with 11.6%; and `COc1cccc2c1C(=O)c1c(O)c3c(c(O)c1C2=O)CC(O)(C(=O)CO)CC3OC1CC(N(C)C)C(O)C(C)O1` (stereo not given), with 40.5% (active); and `CC(C)(C)c1ccc(C(=O)Nc2cccc3ncccc23)cc1`, with 0.15%. The figure for `O=C(C1=NN(c2ccccc2)C2C(=O)N(c3ccc(Cl)cc3)C(=O)C12)c1ccccc1` (stereo not given) is -0.02%; for `N/C(COc1cc(Cl)cc(Cl)c1)=N\O` it is 21.9% (active); for `CCOc1nc(OCC)c2[nH]c(C(=O)O)c(Br)c2n1` it is 0.34%. The figure for `O=C(c1ccccc1)N1C(=O)C(c2ccccc2)Oc2ccccc21` (stereo not given) is -0.12%; for `CCN1/C(=C/C=C2/SC(=Nc3cccc4ncccc34)N(C)C2=O)Sc2ccccc21` it is 11.5%; for `CN(C)C=Nc1c(Br)cc(Br)c2nonc12` it is 16.1% (active). Take `NC(=O)CC[C@@H]1NC(=O)[C@H](Cc2ccc(O)cc2)NC(=O)c2cc([N+](=O)[O-])cc(F)c2OCC[C@@H](C(N)=O)NC1=O`: the fluorescence artifact activation was 0.02%. Turning to `COc1ccc(/C=C2\SC(=O)NC2=S)cc1OC`, the fluorescence artifact activation was 0.32%.

In the case of `COc1ccc(CN2CCN(C(=O)c3ccccc3F)CC2)c(OC)c1OC`, the fluorescence artifact activation was 14.3% (active). For the compound `C[C@H](CO)N1C[C@H](C)[C@@H](CN(C)Cc2ccncc2)Oc2c(NS(=O)(=O)c3ccc(F)cc3)cccc2C1=O`, the fluorescence artifact activation is 0.19%. Then `COc1ccc(C2=NN(C(=O)CSc3ncccn3)C(c3ccc(C)cc3)C2)cc1` (stereo not given), with 202% (active); and `Cc1cc([N+](=O)[O-])ccc1-c1ccc(/C=N/NC(=O)c2ccc(Br)o2)o1`, with 0.29%.

Regarding `Cc1ccc(CNC(=O)CCS(=O)(=O)c2cc3c(cc2C)NC(=O)CO3)cc1`, the fluorescence artifact activation is 0.29%. Then `CN(C)c1ccc(/C=C/c2ccc3ccccc3n2)cc1`, with 0.06%; and `Cc1ccnc(N/C=C(\C#N)c2nc(-c3cccc(Br)c3)cs2)c1`, with 5.15%. Then `O=C1CCC(=O)N1CC(O)COc1ccccc1` (stereo not given), with 61.5% (active); and `CN(C)c1ccc(/C=C/c2nc3ccccc3c(=O)n2-c2ccc(C(=O)O)cc2)cc1`, with 0.13%.

For `CCCCOc1[nH]c2nc(-c3ccco3)n(Cc3ccco3)c(=N)c2c1C#N`, the fluorescence artifact activation is 0.23%. On to `Cc1ccsc1C1NC(=O)c2c(sc3c2CCN(C)C3)N1` (stereo not given), for which the fluorescence artifact activation was 28.8% (active). `CCC12OC(=N)C(C#N)(C1C)C(C#N)(C#N)C(c1ccccc1)O2` (stereo not given): the fluorescence artifact activation is -0.03%. `CCN1C(=S)N[C@@H](CCc2ccccc2)[C@H](C(=O)OC)[C@H]1C`: the fluorescence artifact activation was 20.1% (active). For `CCN1CCN(C2=CC3=CC(=C(C#N)C#N)CCC3CC2)CC1` (stereo not given), the fluorescence artifact activation is 0.47%. Then `COc1ccc2nc(C)c3cc(C)oc3c2c1`, with 8.29%; and `COc1cccc(CNC(=O)C2CCCN(c3nc4ccccc4o3)C2)c1` (stereo not given), with 0.08%; and `CCOC(=O)/C(=C\c1c[nH]c2ccccc12)NC(C)=O`, with 7.92%. Then `CN1C(=O)c2cccc3c(N(C)C)ccc(c23)C1=O`, with 70.1% (active); and `CCOC(=O)c1sc(N)c(C#N)c1COC(=O)CNC(=O)c1ccccc1`, with -0.01%.

`Cc1nnc(NC(=O)CSc2ncnc3c2cnn3-c2ccccc2C)s1`: the fluorescence artifact activation is 2.39%.

For `O=C(Nc1ccc(N2CCN(C(=O)c3ccco3)CC2)cc1)c1ccc(F)cc1`, the fluorescence artifact activation is 0.11%. Then `COc1ccc(CCNC(=O)C2CC(c3c(Cl)cccc3Cl)=NO2)cc1` (stereo not given), with -0.04%; and `Cc1cc(C)n(NC(=S)NC2CCCCC2)c(=O)c1C#N`, with -0.01%. Regarding `C=CCn1c(C)cc(-c2csc(N)n2)c1C`, the fluorescence artifact activation was 2.95%. The figure for `Cc1c2ccccc2nc2c(F)c(N(C)C)c(F)c(F)c12` is 0.16%; for `CC1(C)NC(=O)N(CCCCOc2ccc(Cl)cc2)C1=O` it is 0.28%; for `CC1(C)c2ccccc2N2CC(=O)N(CC(N)=O)C21C` (stereo not given) it is 20.9% (active). Consider `Nc1nc(SCc2cccc(Br)c2)n[nH]1`, for which the fluorescence artifact activation was 0.03%. The figure for `CCOC(=O)c1ccc(N2C(=O)C3C(C2=O)C(C(=O)c2ccc(Cl)cc2)N2CCCC32)cc1` (stereo not given) is 1.5%; for `Cc1ccc(NC(=S)Nc2ccc3nc(-c4ccccn4)c(-c4ccccn4)nc3c2)cc1C` it is 0%; for `CSc1nnc(-c2ccc(S(=O)(=O)N3CCCC3)cc2)n1C` it is 0.02%.

For the compound `Cc1c(C(=O)NCc2ccc3c(c2)cc(C)n3C)cccc1[N+](=O)[O-]`, the fluorescence artifact activation is 0.13%.
